PMC3443740 (Journal of immunology (Baltimore, Md. : 1950), 2012)

Experiments:
panel of 121 kinases = experiment: kinase selectivity profiling; type: biochemical; details: panel of 121 kinases in vitro; Ruxolitinib at 0.1 μM
TrkA = TrkA (Homo sapiens, UniProt P04629); experiment: in vitro protein kinase assay, TrkA; type: biochemical; details: read-out: inhibition of TrkA
IRAK1 = IRAK1 (Homo sapiens, UniProt P51617); experiment: in vitro protein kinase assay, IRAK1; type: biochemical; details: 1 μM Ruxolitinib
Sequence of IRAK1 (P51617 whole entry, species assumed): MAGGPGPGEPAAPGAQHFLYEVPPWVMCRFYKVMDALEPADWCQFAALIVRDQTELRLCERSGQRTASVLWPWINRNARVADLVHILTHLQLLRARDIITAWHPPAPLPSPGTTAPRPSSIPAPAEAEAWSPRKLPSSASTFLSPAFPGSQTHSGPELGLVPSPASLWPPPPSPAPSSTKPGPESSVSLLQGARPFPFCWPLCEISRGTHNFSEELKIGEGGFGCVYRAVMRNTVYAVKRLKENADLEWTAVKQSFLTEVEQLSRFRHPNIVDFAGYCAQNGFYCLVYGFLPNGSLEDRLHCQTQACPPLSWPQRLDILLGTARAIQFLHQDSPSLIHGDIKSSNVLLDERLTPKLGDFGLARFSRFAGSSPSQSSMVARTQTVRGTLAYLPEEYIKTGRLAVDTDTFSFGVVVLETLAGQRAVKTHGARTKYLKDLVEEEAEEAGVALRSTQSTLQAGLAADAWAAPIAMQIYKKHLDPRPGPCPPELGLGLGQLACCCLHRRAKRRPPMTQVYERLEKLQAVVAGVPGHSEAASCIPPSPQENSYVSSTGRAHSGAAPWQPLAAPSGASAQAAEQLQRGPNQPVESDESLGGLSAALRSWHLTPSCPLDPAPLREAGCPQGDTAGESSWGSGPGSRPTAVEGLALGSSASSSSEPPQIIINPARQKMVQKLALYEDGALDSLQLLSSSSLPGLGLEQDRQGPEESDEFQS

MARK3 = MARK3 (Homo sapiens, UniProt P27448); experiment: in vitro protein kinase assay, MARK3; type: biochemical; details: 1 μM Ruxolitinib
Sequence of MARK3 (P27448 whole entry, species assumed): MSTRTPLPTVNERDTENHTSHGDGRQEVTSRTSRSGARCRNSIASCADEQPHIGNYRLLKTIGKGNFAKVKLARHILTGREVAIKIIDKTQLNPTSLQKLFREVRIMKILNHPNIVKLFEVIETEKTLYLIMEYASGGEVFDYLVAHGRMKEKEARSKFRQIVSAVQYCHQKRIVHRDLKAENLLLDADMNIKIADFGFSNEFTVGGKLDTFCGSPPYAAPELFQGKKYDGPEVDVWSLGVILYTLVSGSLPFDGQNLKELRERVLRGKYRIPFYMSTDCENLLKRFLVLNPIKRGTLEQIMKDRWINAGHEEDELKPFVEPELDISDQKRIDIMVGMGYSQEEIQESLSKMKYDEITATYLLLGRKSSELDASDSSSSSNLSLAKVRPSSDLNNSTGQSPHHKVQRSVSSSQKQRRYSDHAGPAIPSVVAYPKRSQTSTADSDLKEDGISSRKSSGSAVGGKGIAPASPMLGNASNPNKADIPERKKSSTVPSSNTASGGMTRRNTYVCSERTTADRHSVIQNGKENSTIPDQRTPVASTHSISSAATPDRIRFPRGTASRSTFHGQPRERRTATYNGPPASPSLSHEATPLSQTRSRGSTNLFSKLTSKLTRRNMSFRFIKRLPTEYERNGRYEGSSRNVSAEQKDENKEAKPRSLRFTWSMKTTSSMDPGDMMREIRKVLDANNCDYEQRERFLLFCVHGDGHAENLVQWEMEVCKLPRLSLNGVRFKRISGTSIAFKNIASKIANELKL

BMDMs [1] = experiment: LPS induced signaling in BMDMs, immunoblotting; type: cell-based, mouse; details: 0.5 μM Ruxolitinib, 100 ng/ml LPS
How it was run: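 Wild-type mouse BMDMs were pretreated 1 h with 0.5 µM test compound, then stimulated with 100 ng/ml LPS for varying times. Cells were lysed directly in SDS sample buffer and run on 10% polyacrylamide gels, then transferred to nitrocellulose. Blots were probed for total and phospho STAT3 (Y705, S727), phospho-STAT1 Y701, ERK1/2, p38, phospho-JNK, phospho-p105 and IκBα, with HRP secondaries and ECL detection.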

BMDMs [2] = experiment: LPS induced IL-10 mRNA; type: cell-based, mouse; details: 100 ng/ml LPS
How it was run: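 BMDMs came from wild-type or IFNαβR knockout mice, cultured 7 d with mCSF and used 24 h after replating. They were pretreated 1 h with test compound (0.5 µM or 5 µM), then given 100 ng/ml E. coli O26:B6 LPS over a time course. IL-10 mRNA was measured by Q-PCR (18s-normalised) and secreted IL-10 by multiplex assay. SD from independent cultures of four mice.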

BMDMs [3] = experiment: IFNβ induced IL-10 and IL-6 transcription in BMDMs; type: cell-based, mouse; details: 0.5 μM Ruxolitinib, 500 Units/ml IFNβ, wild type BMDMs
How it was run: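 Wild-type mouse BMDMs were grown 7 d from bone marrow in DMEM with 10% heat-inactivated FBS and 5 ng/ml mCSF, then replated and used 24 h later. Cells were pretreated 1 h with 0.5 µM test compound, then given 500 U/ml IFN-β for varying times. IL-10 or IL-6 mRNA was measured by SYBR green Q-PCR, normalised to 18s against unstimulated wild-type controls. Four mice, independent cultures.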

BMDMs [4] = experiment: LPS induced pro-inflammatory cytokine production in BMDMs; type: cell-based, mouse
How it was run: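 BMDMs came from wild-type, IL-10 knockout or IFNαβR knockout mice and were pretreated 1 h with 0.5 µM test compound. Stimulation was 100 ng/ml LPS over a time course, or LPS ± 100 ng/ml IL-10 for 6 h in IL-10 knockout cells. Secreted TNF-α, IL-6, IL-12p40 and IL-12p70 were measured by Luminex multiplex, and the matching mRNAs (IL-12p35 for p70) by 18s-normalised Q-PCR. Four mice per genotype.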

phospho Tyr705 STAT3 = details: BMDMs, 100 ng/ml IL-10 30 min
phospho-Y701 STAT1 = details: BMDMs, 500 Units/ml IFNβ 30 min
DBA/1J mice = details: IP LPS, 5mg/kg Tofacitinib, ref [50]; cited from earlier work
[5] = 0.5 μM Ruxolitinib, wild type BMDMs
[6] = 0.5 μM Ruxolitinib, 100 ng/ml LPS
[7] = 0.5 μM Ruxolitinib, 100 ng/ml LPS 6 h

Sequence of TrkA (P04629 33-796, species assumed): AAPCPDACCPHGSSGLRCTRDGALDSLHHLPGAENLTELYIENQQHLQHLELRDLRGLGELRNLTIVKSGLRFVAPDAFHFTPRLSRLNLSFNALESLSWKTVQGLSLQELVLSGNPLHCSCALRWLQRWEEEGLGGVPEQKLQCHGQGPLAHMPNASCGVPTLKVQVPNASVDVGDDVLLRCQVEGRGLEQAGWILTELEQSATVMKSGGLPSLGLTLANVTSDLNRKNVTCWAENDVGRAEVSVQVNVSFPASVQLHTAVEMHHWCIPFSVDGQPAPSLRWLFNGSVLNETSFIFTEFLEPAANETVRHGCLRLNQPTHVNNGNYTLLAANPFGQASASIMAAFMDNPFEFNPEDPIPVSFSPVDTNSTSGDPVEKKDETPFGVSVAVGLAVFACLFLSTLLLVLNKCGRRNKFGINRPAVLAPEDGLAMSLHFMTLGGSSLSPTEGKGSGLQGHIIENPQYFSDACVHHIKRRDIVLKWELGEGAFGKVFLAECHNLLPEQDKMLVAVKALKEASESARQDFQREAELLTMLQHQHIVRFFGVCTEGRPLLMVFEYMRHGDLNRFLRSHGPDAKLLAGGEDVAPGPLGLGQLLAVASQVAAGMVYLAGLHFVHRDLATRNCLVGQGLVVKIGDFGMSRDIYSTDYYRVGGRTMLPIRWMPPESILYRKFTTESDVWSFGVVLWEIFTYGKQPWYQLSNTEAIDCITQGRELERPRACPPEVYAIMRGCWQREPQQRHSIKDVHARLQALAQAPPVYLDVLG

Q: With `N#C/C(=C/c1ccc(O)c(O)c1)C(=O)NCc1ccccc1` [AG-490] as the compound, how does the “selectivity in kinase panel” value (panel of 121 kinases) read?
A: could also block several Ser/Thr kinases

Q: Which results are given for `N#CC[C@H](C1CCCC1)n1cc(-c2ncnc3[nH]ccc23)cn1` [Ruxolitinib]?
A: inhibition at 0.1 µM (TrkA): > 50%; activity against IRAK1 (IRAK1): weak activity; activity against MARK3 (MARK3): weak activity; LPS induced STAT1 Y701 phosphorylation (BMDMs [1]): blocked; TLR4 induced activation of the ERK1/2, p38 or JNK MAPK cascades (BMDMs [1]): did not affect; activation of the NFκB pathway (IκBα degradation, p105 and IκBα phosphorylation) (BMDMs [1]): no major affects; phosphorylation of STAT3 on S727 (BMDMs [1]): not blocked; phosphorylation of STAT3 on Y705 in response to LPS (BMDMs [1]): completely blocked; IL-10 levels secreted from IFNαβR knockout macrophages (BMDMs [2]; 0.5 μM Ruxolitinib): did not affect; IL-10 secreted into the media at later time points (8 to 24 h) (BMDMs [2]; [5]): decrease; IL-10 secretion at 4 h (BMDMs [2]; [5]): unaffected; initial transcription of IL-10 (BMDMs [2]; [5]): did not affect; transcription of IL-10 at later time points (BMDMs [2]; [5]): reduce; IFNβ induced IL-10 transcription (BMDMs [3]): greatly reduced; IFNβ stimulated IL-6 transcription (BMDMs [3]): inhibited; IL-6 production from IFNαβR knockout macrophages (BMDMs [4]; [6]): increased; IL-6 production from wild type cells (BMDMs [4]; [6]): increased; TNFα production in IL-10 knockout cells (BMDMs [4]; [6]): little effect; peak amount of LPS-induced IL-12 mRNA in IL-10 knockout cells (BMDMs [4]; [6]): decreased; secreted levels of IL-6 in wild type and IL-10 knockout cells (BMDMs [4]; [6]): intermediate between the wild type and IL-10 knockout cells; production of IL-6 by LPS in IL-10 knockout BMDMs (BMDMs [4]; [7]): moderately decreased; production of TNFα by LPS in IL-10 knockout BMDMs (decrease) (BMDMs [4]; [7]): to a lesser extent; TNFα mRNA and secreted protein levels in wild type cells (BMDMs [4]; 0.5 μM Ruxolitinib, 100 ng/ml LPS, to similar values as IL-10 knockout BMDMs): increased; inhibitory effects of IL-10 on TNFα and IL-6 production (BMDMs [4]; IL-10 knockout BMDMs, 0.5 μM Ruxolitinib, LPS and 100 ng/ml IL-10 6 h): blocked

Q: Which “IL-10 mRNA at later time points” value (BMDMs [2]; 5 μM Tofacitinib) does the source give for `C[C@@H]1CCN(C(=O)CC#N)C[C@@H]1N(C)c1ncnc2[nH]ccc12` [Tofacitinib] here?
A: inhibited

Q: What about the “IL-10 secretion at 8 and 16h after LPS stimulation” value (BMDMs [2]; 5 μM Tofacitinib) of the same compound?
A: decreased

Q: And the “initial phase of IL-10 transcription” value (BMDMs [2]; 5 μM Tofacitinib)?
A: did not affect

Q: And the “IL-6 secretion following 24h of LPS stimulation” value (BMDMs [4]; Tofacitinib)?
A: increased

Q: And the “TNF and IL-12 production in response to a prolonged stimulation with LPS” value (BMDMs [4]; Tofacitinib at a concentration able to inhibit STAT3 phosphorylation)?
A: increased

Q: What about the “IL-10 stimulated STAT3 phosphorylation” value (phospho Tyr705 STAT3) of the same compound?
A: able to block

Q: What about the “IFNβ stimulated STAT1 phosphorylation” value (phospho-Y701 STAT1) of the same compound?
A: able to block

Q: And the “plasma IL-10 levels” value (DBA/1J mice)?
A: increased

Q: What about the “plasma levels of TNF, IL-6 and IL-12” value (DBA/1J mice) of the same compound?
A: reduced
